Converted amounts (≈) assume the structure as drawn.
Legend:
[1] = system: Panel NCI-60 (60 carcinoma cell lines); assay: Cytotoxicity against human NCI60 cells assessed as cell growth at 10 uM relative to control; assay type: cell-based
Method in brief: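 Single-dose screen at 10 μM across the full NCI 60 cell line panel; read-out was percent cell growth.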

[2] = system: Mycobacterium tuberculosis; assay: Antitubercular activity against Mycobacterium tuberculosis H37Rv by broth microdilution Alamar blue assay; assay type: functional
Method in brief: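 Mtb H37Rv growth was measured by broth microdilution Alamar blue assay (MABA). Percentage inhibition at each concentration gave the MIC, defined as the lowest concentration preventing visible bacterial growth. Rifampicin served as positive control. Values are means of three experiments.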

Plasmodium falciparum = assay: Antiplasmodial activity against Plasmodium falciparum W2 assessed as parasite growth inhibition relative to control; assay type: functional
DU-145 = assay: Cytotoxicity against human DU145 cells assessed as reduction in cell viability; assay type: functional, cell-based
Vero = assay: Cytotoxicity against African green monkey Vero cells assessed as reduction in cell viability; assay type: cell-based; conditions: Chlorocebus sabaeus
A2058 = assay: Cytotoxicity against human A2058 cells assessed as reduction in cell viability; assay type: functional, cell-based

Compound | MIC [2] [mg/L] | also measured
C=C(C/C=C(\C)C(=O)N[C@H](C(=O)N1CCC[C@H]1c1nccs1)C(C)C)Cc1ccccc1 | > 128 | Activity [1]: > 90%
CC1=C(O)[C@@](C)(CCCCCCCCCCCCc2ccc(O)cc2)OC1=O | > 128 | 
C/C(=C\C/C(=C\Cl)Cc1ccccc1)C(=O)N[C@H](C(=O)N1CCC[C@H]1c1nccs1)C(C)C | 4.1 (≈ 8.43 µM) | growth inhibition (GI) (Plasmodium falciparum): 55%; IC50 (DU-145): 15 µM; IC50 (Vero): > 128 mg/L; IC50 (A2058): 20 µM
CC1=C(O)[C@@](C)(CCCCC[C@H](C)CCCCc2ccc(O)cc2)OC1=O | > 128 | 
CC1=C(O)[C@@](C)(CCCCC[C@H](C)CCCCc2ccc(O)c(O)c2)OC1=O | > 128 | 
CO[C@H]1/C=C/O[C@@]2(C)Oc3c(C)c(O)c4c(O)c(c(/C=N/N5CCN(C)CC5)c(O)c4c3C2=O)NC(=O)/C(C)=C\C=C\[C@H](C)[C@H](O)[C@@H](C)[C@@H](O)[C@@H](C)[C@H](OC(C)=O)[C@@H]1C [RIFAMPIN] | 0.1 (≈ 0.122 µM) | 

— ChEMBL document CHEMBL4190284, “Exploring the Sponge Consortium Plakortis symbiotica-Xestospongia deweerdtae as a Potential Source of Antimicrobial Compounds and Probing the Pharmacophore for Antituberculosis Activity of Smenothiazole A by Diverted Total Synthesis” (J Nat Prod, 2017)
